pEC50: −log10 of the molar value. Bridge positions count the residues as written; N and C are the ends. Square brackets hold non-standard residues; d marks the D form. Peptide text beside a SMILES is read from it. Ala(2-furyl) = N[C@@H](Cc1ccco1)C(=O)O; Ala(cPent) = N[C@@H](CC1CCCC1)C(=O)O; Orn(iPr) = CC(C)NCCC[C@H](N)C(=O)O; Cha = N[C@@H](CC1CCCCC1)C(=O)O; Orn = NCCC[C@H](N)C(=O)O; Dab = NCC[C@H](N)C(=O)O; Ac4c = NC1(C(=O)O)CCC1
Legend:
Vasopressin V1a receptor [1] = biological target: Vasopressin V1a receptor (Homo sapiens, UniProt P37288); experiment: Agonist activity at recombinant human vasopressin V1a receptor expressed in HEK293 cells by luciferase reporter gene assay; format: functional, cell-based; conditions: read-out: EC50
Sequence of Vasopressin V1a receptor (Homo sapiens, UniProt P37288) (P37288 whole entry): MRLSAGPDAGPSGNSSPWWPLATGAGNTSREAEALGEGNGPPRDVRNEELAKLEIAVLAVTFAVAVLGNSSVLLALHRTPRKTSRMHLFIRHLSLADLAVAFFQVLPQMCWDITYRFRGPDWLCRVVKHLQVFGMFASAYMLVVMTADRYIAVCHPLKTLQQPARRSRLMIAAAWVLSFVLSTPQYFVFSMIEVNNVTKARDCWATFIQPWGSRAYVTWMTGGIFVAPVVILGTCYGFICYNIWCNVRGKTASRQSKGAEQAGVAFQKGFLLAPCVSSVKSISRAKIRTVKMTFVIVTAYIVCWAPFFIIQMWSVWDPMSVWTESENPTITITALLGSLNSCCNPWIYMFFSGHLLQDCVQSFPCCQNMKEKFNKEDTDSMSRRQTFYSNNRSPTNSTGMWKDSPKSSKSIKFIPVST

Vasopressin V1b receptor = biological target: T1, Vasopressin V1b receptor (Homo sapiens, UniProt P47901); experiment: Agonist activity at recombinant human vasopressin V1b receptor expressed in Flp-In-293 cells by luciferase reporter gene assay; format: functional, cell-based; conditions: read-out: EC50
T1 sequence (P47901 whole entry): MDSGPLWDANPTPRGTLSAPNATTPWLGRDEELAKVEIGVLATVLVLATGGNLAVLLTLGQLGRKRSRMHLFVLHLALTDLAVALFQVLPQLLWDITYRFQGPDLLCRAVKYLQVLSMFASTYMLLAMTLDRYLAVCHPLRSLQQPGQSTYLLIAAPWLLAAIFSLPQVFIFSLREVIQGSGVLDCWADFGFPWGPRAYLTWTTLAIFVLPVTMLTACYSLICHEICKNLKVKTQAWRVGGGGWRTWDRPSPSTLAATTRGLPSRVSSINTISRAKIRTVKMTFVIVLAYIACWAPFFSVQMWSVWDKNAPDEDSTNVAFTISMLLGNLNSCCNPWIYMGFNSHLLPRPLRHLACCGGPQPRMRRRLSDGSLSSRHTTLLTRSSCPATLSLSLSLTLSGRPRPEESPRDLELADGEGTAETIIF
Method in brief: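 Reporter gene assays in HEK293 cells transiently cotransfected with V1a (human or rat) or human V2 receptor vector plus NFAT-luciferase (V1a) or CRE-luciferase (V2) reporter; V1b in Flp-In-293 stably expressing receptor, OT in CHO-K1 stably expressing receptor, both transiently transfected with NFAT-luciferase. Two days post-transfection, peptides added for 5 h at 37 °C, lysis with luciferin, luminescence read.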

Vasopressin V2 receptor [2] = biological target: T2, Vasopressin V2 receptor (Homo sapiens, UniProt P30518); experiment: Agonist activity at recombinant human vasopressin V2 receptor expressed in HEK293 cells by luciferase reporter gene assay; format: functional, cell-based; conditions: for pEC50: read-out: EC50; for EC50: read-out: pEC50 (converted)
T2 sequence (P30518 whole entry): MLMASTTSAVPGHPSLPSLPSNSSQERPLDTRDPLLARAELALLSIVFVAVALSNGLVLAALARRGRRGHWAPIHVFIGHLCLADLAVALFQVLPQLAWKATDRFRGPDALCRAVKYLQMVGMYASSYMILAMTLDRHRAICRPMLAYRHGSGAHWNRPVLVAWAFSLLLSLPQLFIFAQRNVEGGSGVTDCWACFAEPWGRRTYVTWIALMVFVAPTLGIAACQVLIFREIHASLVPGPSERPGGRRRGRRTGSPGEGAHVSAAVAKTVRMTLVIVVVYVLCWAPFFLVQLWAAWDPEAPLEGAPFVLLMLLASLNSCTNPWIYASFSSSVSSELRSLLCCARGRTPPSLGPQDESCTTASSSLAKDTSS

Vasopressin V1a receptor [3] = biological target: Vasopressin V1a receptor (Rattus norvegicus, UniProt P30560); experiment: Agonist activity at recombinant rat vasopressin V1a receptor expressed in HEK293 cells by luciferase reporter gene assay; format: functional, cell-based; conditions: for pEC50: read-out: EC50
Sequence of Vasopressin V1a receptor (Rattus norvegicus, UniProt P30560) (P30560 whole entry): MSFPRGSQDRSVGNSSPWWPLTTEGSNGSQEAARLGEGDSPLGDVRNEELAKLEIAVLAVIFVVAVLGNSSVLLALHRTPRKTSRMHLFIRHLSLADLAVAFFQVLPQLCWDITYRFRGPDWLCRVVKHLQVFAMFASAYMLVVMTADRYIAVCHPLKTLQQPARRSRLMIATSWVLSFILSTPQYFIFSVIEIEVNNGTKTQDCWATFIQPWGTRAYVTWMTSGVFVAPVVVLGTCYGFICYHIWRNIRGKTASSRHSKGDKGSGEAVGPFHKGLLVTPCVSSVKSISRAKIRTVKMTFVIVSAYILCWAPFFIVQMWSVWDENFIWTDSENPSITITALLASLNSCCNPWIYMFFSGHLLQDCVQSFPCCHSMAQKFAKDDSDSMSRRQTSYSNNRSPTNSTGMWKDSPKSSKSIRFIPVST

[4] = biological target: Vasopressin V1a/V2 (Homo sapiens) (UniProt P30518+P37288); experiment: Selectivity ratio of EC50 for human vasopressin V2 receptor to EC50 for human vasopressin V1a receptor
Sequence of Vasopressin V1a/V2 (Homo sapiens) (P30518 whole entry, looked up): as the sequence (P30518 whole entry) above
Sequence of Vasopressin V1a/V2 (Homo sapiens) (P37288 whole entry, looked up): as the sequence (P37288 whole entry) above

Oxytocin receptor = biological target: T3, Oxytocin receptor (Homo sapiens, UniProt P30559); experiment: Agonist activity at human OT receptor expressed in CHO-K1 cells by luciferase reporter gene assay; format: functional, cell-based; conditions: for pEC50: read-out: EC50; for EC50: read-out: pEC50 (converted)
T3 sequence (P30559 whole entry): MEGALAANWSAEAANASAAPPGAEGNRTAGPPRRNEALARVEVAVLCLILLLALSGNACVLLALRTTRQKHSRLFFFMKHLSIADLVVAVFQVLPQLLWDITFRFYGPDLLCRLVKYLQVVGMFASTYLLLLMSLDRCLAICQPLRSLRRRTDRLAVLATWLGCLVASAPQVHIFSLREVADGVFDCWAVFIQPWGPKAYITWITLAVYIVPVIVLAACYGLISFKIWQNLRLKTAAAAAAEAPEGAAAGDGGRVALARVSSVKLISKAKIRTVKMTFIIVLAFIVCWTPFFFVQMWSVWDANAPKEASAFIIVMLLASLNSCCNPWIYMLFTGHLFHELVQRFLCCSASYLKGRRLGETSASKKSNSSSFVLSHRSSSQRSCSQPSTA

Homo sapiens [5] = species on record: Homo sapiens; experiment: Selectivity ratio of EC50 for human vasopressin V1b receptor to EC50 for human vasopressin V1a receptor
Homo sapiens [6] = species on record: Homo sapiens; experiment: Selectivity ratio of EC50 for human oxytocin receptor to EC50 for human vasopressin V1a receptor
Vasopressin V2 receptor [7] = biological target: T2, Vasopressin V2 receptor; experiment: Partial agonist activity at recombinant human vasopressin V2 receptor expressed in HEK293 cells by luciferase reporter gene assay; format: functional, cell-based
Method in brief: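 Same luciferase reporter systems (OT in stable CHO-K1, V1b in stable Flp-In-293, each with transient NFAT-luciferase; V1a in HEK293 with NFAT-luciferase, V2 in HEK293 with CRE-luciferase). Peptides added for 5 h at 37 °C two days post-transfection, luminescence read. Partial agonism means efficacy <70%.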

Structure (SMILES)	pEC50 (Vasopressin V1a receptor [1])	pEC50 (Vasopressin V1b receptor)	pEC50 (Vasopressin V2 receptor [2])	pEC50 (Vasopressin V1a receptor [3])	EC50 (Vasopressin V1a receptor [3]; read-out: pEC50 (converted)) [nM]	Ratio EC50 [4]	pEC50 (Oxytocin receptor; cho-k1)	EC50 (Oxytocin receptor) [nM]	Ratio EC50 (Homo sapiens [5])	Ratio EC50 (Homo sapiens [6])	Efficacy (Vasopressin V2 receptor [7]) [%]	pEC50 (Vasopressin V2 receptor [2]; hek293)	EC50 (Vasopressin V2 receptor [2]) [nM]	pEC50 (Oxytocin receptor)
N=C(N)NCCC[C@H](NC(=O)[C@@H]1CCCN1C(=O)[C@@H]1CSSC[C@H](N)C(=O)N[C@@H](Cc2ccccc2)C(=O)N[C@@H](Cc2ccccc2)C(=O)N[C@@H](CCC(N)=O)C(=O)N[C@@H](CC(N)=O)C(=O)N1)C(=O)NCC(N)=O (H-CFFQNCPRG-NH2; disulfide 1-6)	9.82	7.80	8.85	10.15	0.0794									
CC[C@H](C)[C@@H]1NC(=O)[C@H](Cc2ccccc2)NC(=O)[C@@H](N)CSSC[C@@H](C(=O)N2CCC[C@H]2C(=O)N[C@@H](CCN)C(=O)NCC(N)=O)NC(=O)[C@H](CC(N)=O)NC(=O)[C@H](CC(=O)NC)NC1=O (H-CFID(NHMe)NCP[Dab]G-NH2; disulfide 1-6)	8.41	8.06	5.28			1300	< 5.00	> 10000	2.2	> 2500	< 70			
CCNC(=O)CC[C@@H]1NC(=O)[C@H]([C@@H](C)CC)NC(=O)[C@H](Cc2ccccc2)NC(=O)[C@@H](N)CSSC[C@@H](C(=O)N2CCC[C@H]2C(=O)N[C@@H](CCCN)C(=O)NCC(N)=O)NC(=O)[C@H](CC(N)=O)NC1=O (H-CFIE(NHEt)NCP[Orn]G-NH2; disulfide 1-6)	7.41	7.01	5.59			66	< 5.00	> 10000	2.4	> 250	< 70			
CC[C@H](C)[C@@H]1NC(=O)[C@H](Cc2ccccc2)NC(=O)[C@@H](N)CSSC[C@@H](C(=O)N2CCC[C@H]2C(=O)N[C@@H](CCCN)C(=O)NCC(N)=O)NC(=O)[C@H](CC(N)=O)NC(=O)[C@H](CCC(N)=O)NC1=O (H-CFIQNCP[Orn]G-NH2; disulfide 1-6)		7.60	6.81	9.92			< 5.00	> 10000						
CC[C@H](C)[C@@H]1NC(=O)C2(CCC2)NC(=O)[C@@H](N)CSSC[C@@H](C(=O)N2CCC[C@H]2C(=O)N[C@@H](CCCN)C(=O)NCC(N)=O)NC(=O)[C@H](CC(N)=O)NC(=O)[C@H](CC(N)=O)NC1=O (H-C[Ac4c]INNCP[Orn]G-NH2; disulfide 1-6)	8.10	6.96				> 1200	< 5.00	> 10000	13	> 1200		< 5.00	> 10000	
CC[C@H](C)[C@@H]1NC(=O)[C@H](Cc2ccco2)NC(=O)[C@@H](N)CSSC[C@@H](C(=O)N2CCC[C@H]2C(=O)N[C@@H](CCCNC(C)C)C(=O)NCC(N)=O)NC(=O)[C@H](CC(N)=O)NC(=O)[C@H](CC(N)=O)NC1=O (H-C[Ala(2-furyl)]INNCP[Orn(iPr)]G-NH2; disulfide 1-6)	7.82	5.74				> 660			120	64		< 5.00	> 10000	6.01
CC[C@H](C)[C@@H]1NC(=O)[C@H](Cc2ccco2)NC(=O)[C@@H](N)CSSC[C@@H](C(=O)N2CCC[C@H]2C(=O)N[C@@H](CCCN)C(=O)NCC(N)=O)NC(=O)[C@H](CC(N)=O)NC(=O)[C@H](CC(N)=O)NC1=O (H-C[Ala(2-furyl)]INNCP[Orn]G-NH2; disulfide 1-6)	8.00	6.28				> 1000	< 5.00	> 10000	53	> 1000		< 5.00	> 10000	
CC[C@H](C)[C@@H]1NC(=O)[C@H](Cc2ccco2)NC(=O)[C@@H](N)CSSC[C@@H](C(=O)N2CCC[C@H]2C(=O)N[C@@H](CCN)C(=O)NCC(N)=O)NC(=O)[C@H](CC(N)=O)NC(=O)[C@H](CCC(N)=O)NC1=O (H-C[Ala(2-furyl)]IQNCP[Dab]G-NH2; disulfide 1-6)	8.66	6.68	6.48			150			95	47				6.98
CC[C@H](C)[C@@H]1NC(=O)[C@H](CC2CCCC2)NC(=O)[C@@H](N)CSSC[C@@H](C(=O)N2CCC[C@H]2C(=O)N[C@@H](CCN)C(=O)NCC(N)=O)NC(=O)[C@H](CC(N)=O)NC(=O)[C@H](CC(N)=O)NC1=O (H-C[Ala(cPent)]INNCP[Dab]G-NH2; disulfide 1-6)	7.96	7.12				> 900	< 5.00	> 10000	6.9	> 900		< 5.00	> 10000	
CC[C@H](C)[C@@H]1NC(=O)[C@H](CC2CCCC2)NC(=O)[C@@H](N)CSSC[C@@H](C(=O)N2CCC[C@H]2C(=O)N[C@@H](CCCN)C(=O)NCC(N)=O)NC(=O)[C@H](CC(N)=O)NC(=O)[C@H](CC(N)=O)NC1=O (H-C[Ala(cPent)]INNCP[Orn]G-NH2; disulfide 1-6)	8.11	6.92				> 1200	< 5.00	> 10000	15	> 1200		< 5.00	> 10000	
CC[C@H](C)[C@@H]1NC(=O)[C@H](CC2CCCCC2)NC(=O)[C@@H](N)CSSC[C@@H](C(=O)N2CCC[C@H]2C(=O)N[C@@H](CCN)C(=O)NCC(N)=O)NC(=O)[C@H](CC(N)=O)NC(=O)[C@H](CC(N)=O)NC1=O (H-C[Cha]INNCP[Dab]G-NH2; disulfide 1-6)	8.80	7.74				> 6200	< 5.00	> 10000	11	> 6200		< 5.00	> 10000	
CC[C@H](C)[C@@H]1NC(=O)[C@H](CC2CCCCC2)NC(=O)[C@@H](N)CSSC[C@@H](C(=O)N2CCC[C@H]2C(=O)N[C@@H](CCCN)C(=O)NCC(N)=O)NC(=O)[C@H](CC(N)=O)NC(=O)[C@H](CC(N)=O)NC1=O (H-C[Cha]INNCP[Orn]G-NH2; disulfide 1-6)	8.49	6.85				> 3100	< 5.00	> 10000	43	> 3100		< 5.00	> 10000	
